High-throughput results as filed in PubChem BioAssay.
CRFR2-BP ag: agonists of human CRF-binding protein/CRF-R2 receptor complex; HEK293 CRF-R2/CRF-BP, calcium dye fluorescence (FLIPR); percent of saturating CRF peptide response; activation, % at 13.2 µM; 350,000 compounds, 0.46% hits; AID 588473;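 active = activation of at least 50%, plus an integration ratio under a set limit after plate pattern correction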;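 note: plate controls were neutral control wells without compound for no effect and CRF at EC100 for full effect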
GPR7 antagonist: blocks human GPR7 receptor signaling; 290,000 compounds, 1.1% hits; P48145; inhibition, % at 4.4 µM; GPR7-expressing cells, fluorescence antagonist assay; in the data active = inhibition above about 16%, passing the limit was not always enough;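 note: cells stimulated with the agonist NPW; 0% = agonist with vehicle and 100% = vehicle without agonist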
CRFR2-BP antag: blocks CRF-induced signaling of the CRF-BP/CRF-R2 complex | HEK293 CRF-R2/CRF-BP, CRF-induced calcium fluorescence | inhibition, % at 11.8 µM | 350,000 compounds, 0.59% hits;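 active = inhibition of the ligand-induced calcium signal above about 50% at the single tested concentration, limit read from the data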
zfTRPN1 agonist: agonists of zebrafish TRPN1 channel | HEK293 zebrafish TRPN1-YFP, Fluo-8 calcium fluorescence; 100% = response to 87 µM carbachol | activation, % at 3 µM | 220,000 compounds, 0.18% hits;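 active = activation above its plate's cutoff, the mean activation of test wells on that plate plus 3 SD, cut at about 19% in these data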;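 note: 0% = DMSO alone and 100% = 87 µM carbachol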
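Material: zebrafish TRPN1-YFP in HEK293 cells; Doses: single test compound dose, 3 µM nominal, 0.3% DMSO; Timing: dye loading 1 h at 37 °C, then 30 min room temperature; Technique: intracellular calcium fluorescence with Fluo-8; Benchmarks: high carbachol 87 µM, low DMSO alone.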
TRPML3 ag: activates the human TRPML3 channel | Q8TDD5 | HEK293 TRPML3-YFP, Fluo-8 calcium fluorescence; 100% = the carbachol control signal | activation, % at 3 µM | 220,000 compounds, 0.29% hits | AID 1448;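 active = activation above its plate's cutoff, the mean activation of the plate's test wells plus 3 SD, cut at about 12% in these data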;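 note: 0% = DMSO only wells and 100% = carbachol wells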
Target sequence (Q8TDD5 whole entry, looked up): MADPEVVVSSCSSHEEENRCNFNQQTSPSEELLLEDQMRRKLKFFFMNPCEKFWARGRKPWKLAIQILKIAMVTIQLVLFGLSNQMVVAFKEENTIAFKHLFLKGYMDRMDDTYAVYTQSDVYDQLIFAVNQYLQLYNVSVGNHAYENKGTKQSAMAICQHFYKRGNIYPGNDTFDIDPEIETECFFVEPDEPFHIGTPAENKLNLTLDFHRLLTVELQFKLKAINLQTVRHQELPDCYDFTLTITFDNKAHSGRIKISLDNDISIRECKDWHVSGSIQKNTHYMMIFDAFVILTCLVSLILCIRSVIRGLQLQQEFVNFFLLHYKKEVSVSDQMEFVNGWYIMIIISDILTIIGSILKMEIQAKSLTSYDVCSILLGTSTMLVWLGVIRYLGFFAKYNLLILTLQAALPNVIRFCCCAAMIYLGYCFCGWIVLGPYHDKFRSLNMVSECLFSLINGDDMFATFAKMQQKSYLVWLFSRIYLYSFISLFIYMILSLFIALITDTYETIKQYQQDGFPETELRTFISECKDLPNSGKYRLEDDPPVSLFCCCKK
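Test system: HEK293 cells stably carrying human TRPML3-YFP; Doses: single dose, 3 µM final nominal compound, 0.3% DMSO final; Schedule: dye loading 1 h 37 °C then 30 min ambient, 125 s read; Technique: Fluo-8 calcium fluorescence; Benchmarks: high control carbachol 87 µM, low control DMSO.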
* hit, by the source's call. In the library only some 2% were active in any assay of this set; here they are far more common.

`C[C@H](CO)N1C[C@H](C)[C@@H](CN(C)S(=O)(=O)c2cccs2)Oc2ccc(NC(=O)Cn3cnnn3)cc2C1=O` gave CRFR2-BP ag 0 and CRFR2-BP antag -3.
`COc1ccc(-n2c(-c3ccc(Cl)cc3)c[n+]3c2CCCCC3)cc1` gave CRFR2-BP ag -3, GPR7 antagonist 4, CRFR2-BP antag 0, zfTRPN1 agonist -2 and TRPML3 ag -1.
O=C(C[C@H]1C[C@@H]2c3cc(NC(=O)Nc4ccccc4F)ccc3O[C@@H]2[C@H](CO)O1)NCc1ccccn1 was read as CRFR2-BP ag 0 and CRFR2-BP antag 9.
`Cc1ccccc1CSc1nnc(-c2ccco2)n1Cc1ccco1` gave CRFR2-BP ag 0, GPR7 antagonist 17*, CRFR2-BP antag 20, zfTRPN1 agonist -2 and TRPML3 ag -1.
Screening Nc1ccc2nc3c(=O)n(CCc4ccccc4)c(=O)[nH]c3nc2c1 returned CRFR2-BP ag 195*, GPR7 antagonist 7, CRFR2-BP antag -143, zfTRPN1 agonist 91* and TRPML3 ag 23*.
O=C(C[C@@H]1C/C=C\C[C@H](Cc2ccc(F)cc2)C(=O)OC[C@H]2CCCN2C1=O)NCCO was read as CRFR2-BP ag -1 and CRFR2-BP antag 2.
For COc1cccc(NC(=O)COC(=O)c2ccccc2C(=O)N2CCN(c3ccccc3)CC2)c1 the results were CRFR2-BP ag 0, GPR7 antagonist -2, CRFR2-BP antag 69*, zfTRPN1 agonist 0 and TRPML3 ag 1.
For CC1CCCCC1NC(=O)C(C)N1C(=O)c2ccccc2C1=O (configuration not stated) the results were CRFR2-BP ag -1 and CRFR2-BP antag -2.
Screening CCCNC(=O)c1cc(-c2ccc3c(c2)OCO3)on1 returned CRFR2-BP ag -1, GPR7 antagonist 14 and CRFR2-BP antag -23.
Cc1ccc2occ(/C=N/NC(=O)c3ccc(O)cc3)c(=O)c2c1 was read as CRFR2-BP ag 0, GPR7 antagonist -8 and CRFR2-BP antag -7.
For COc1cccc(-c2ccc3ncnc(NCc4cccs4)c3c2)c1 the results were CRFR2-BP ag -2 and CRFR2-BP antag 54*.
O=C(NCc1ccco1)c1cccc2c1C(=O)c1ccc(N3CCCC3)cc1S2(=O)=O was read as CRFR2-BP ag 26 and CRFR2-BP antag -16.
For O=C(Nc1ccc2c(c1)OCO2)C1CC(c2cccc(Br)c2)=NO1 (configuration not stated) the results were CRFR2-BP ag -1, GPR7 antagonist -10 and CRFR2-BP antag -2.
`c1ccc(-c2sc3ccccc3c2-c2ccc(OCCN3CCCC3)cc2)cc1` gave CRFR2-BP ag 5 and CRFR2-BP antag 0.
`CC1(C)CC(CCN)(Cc2ccccc2Cl)CCO1` (configuration not stated) gave CRFR2-BP ag 0, GPR7 antagonist -9, CRFR2-BP antag -5, zfTRPN1 agonist -1 and TRPML3 ag 1.
Screening CC(C)(C)NC(=O)C(c1ccc(O)cc1)N(Cc1ccc2c(c1)OCO2)C(=O)CCl (configuration not stated) returned CRFR2-BP ag -1 and CRFR2-BP antag 80*.
Screening Clc1ccc(C[n+]2cc(-c3ccccc3)n3c2CCCCC3)c(Cl)c1 returned CRFR2-BP ag 2, GPR7 antagonist 29*, CRFR2-BP antag 1, zfTRPN1 agonist -1 and TRPML3 ag 0.
`CC(C(=O)Nc1ccc2c(c1)OCO2)c1ccc([N+](=O)[O-])cc1` (configuration not stated) gave CRFR2-BP ag 18, GPR7 antagonist 5, CRFR2-BP antag 2, zfTRPN1 agonist 9 and TRPML3 ag 5.
For O=C(NC1CCN(Cc2ccccc2)CC1)c1cn(-c2ccccc2)nc1-c1cccnc1 the results were CRFR2-BP ag -1 and CRFR2-BP antag -3.
`O=C(c1cc2nc(-c3ccccc3)cc(-c3ccccc3)n2n1)N1CCN(C(=O)c2ccco2)CC1` gave CRFR2-BP ag 0, GPR7 antagonist -2, CRFR2-BP antag 55*, zfTRPN1 agonist 1 and TRPML3 ag 0.
For CCn1c(=N)n(CC(O)c2ccccc2)c2ccccc21 (configuration not stated) the results were CRFR2-BP ag 4, GPR7 antagonist -6, CRFR2-BP antag 39, zfTRPN1 agonist 0 and TRPML3 ag 1.
CC1=NN(C(=O)c2ccc(Br)cc2)C(O)(C(F)(F)OC(F)(F)F)C1 (configuration not stated) was read as CRFR2-BP ag 0, GPR7 antagonist -7, CRFR2-BP antag 50*, zfTRPN1 agonist -1 and TRPML3 ag 0.
COc1ccc(C(=O)CSc2n[nH]c(=O)[nH]c2=O)cc1 was read as CRFR2-BP ag -1, GPR7 antagonist -1, CRFR2-BP antag 3, zfTRPN1 agonist 2 and TRPML3 ag 1.
Screening O=C1NCCCCC1NS(=O)(=O)c1cccc2ccccc12 (configuration not stated) returned CRFR2-BP ag -2, GPR7 antagonist 6 and CRFR2-BP antag 69*.
Cn1c(=O)c(NCCc2ccccc2)c2c3c(cccc31)C(=O)c1ccccc1-2 was read as CRFR2-BP ag 273, GPR7 antagonist 64*, CRFR2-BP antag -206, zfTRPN1 agonist 126* and TRPML3 ag 83*.
C=C(C)Cn1c(C2CC(=O)N(Cc3ccccc3)C2)nc2ccccc21 (configuration not stated) was read as CRFR2-BP ag 0 and CRFR2-BP antag -6.
For CCOc1cc(C2NC(=O)CCC2[N+](=O)[O-])cc(Br)c1OCC (configuration not stated) the results were CRFR2-BP ag -2, GPR7 antagonist -5 and CRFR2-BP antag -4.
For Cc1cc2nc3c(=O)n(CCc4ccccc4)c(=O)[nH]c3nc2cc1N the results were CRFR2-BP ag 152*, GPR7 antagonist -1, CRFR2-BP antag -98, zfTRPN1 agonist 51* and TRPML3 ag 11.
`O=C(Nc1ccnn1C1CCN(C(=O)c2cc(Cl)ccc2F)CC1)C1CCOC1` (configuration not stated) gave CRFR2-BP ag -1, GPR7 antagonist 6 and CRFR2-BP antag -4.
`O=C(Nc1cccn(Cc2c(Cl)cccc2Cl)c1=O)c1c(Cl)cccc1Cl` gave CRFR2-BP ag 2, GPR7 antagonist -13, CRFR2-BP antag 52*, zfTRPN1 agonist -1 and TRPML3 ag -1.
Screening Cc1ccc(S(=O)(=O)N(C)C)cc1NC(=O)c1cc(-c2ccco2)nc2ccccc12 returned CRFR2-BP ag 1, GPR7 antagonist -7 and CRFR2-BP antag -8.
`CSc1cccc(NC(=O)C2C3C=CC4(O3)C2C(=O)N(CCN2CCOCC2)C4C(=O)NC2CCCCC2)c1` (configuration not stated) gave CRFR2-BP ag 0, GPR7 antagonist -5 and CRFR2-BP antag -12.
For C=CCOc1ccc(C=NNc2ccc(S(=O)(=O)Nc3ccccc3C(=O)O)cc2[N+](=O)[O-])cc1OC the results were CRFR2-BP ag 0 and CRFR2-BP antag 67*.
Screening COC(=O)C1C(=O)NC(SC)=C(C#N)C1c1ccccc1 (configuration not stated) returned CRFR2-BP ag 0, GPR7 antagonist -10, CRFR2-BP antag -8, zfTRPN1 agonist 1 and TRPML3 ag 0.
For NC(=O)c1ccc(NCC2COc3ccccc3O2)c([N+](=O)[O-])c1 (configuration not stated) the results were CRFR2-BP ag -5, GPR7 antagonist 11, CRFR2-BP antag 92*, zfTRPN1 agonist 2 and TRPML3 ag 0.
`COc1ccc(-c2sc3ccccc3c2-c2ccc(OCCN3CCCCC3)cc2)cc1` gave CRFR2-BP ag 8 and CRFR2-BP antag 62*.
